pIC50: −log10 of the molar value. Active and inactive are the calls of the source. The rule behind the calls is not given here.

In general, pIC50 refers to the negative decadic logarithm of the IC50, by convention in mol/L. As a reminder, the inhibition in vivo is the change of the read-out against control, counted positive when it falls.

Test [1] deals with HepG2. Kind of test: Cytotoxicity against human HepG2 cells […] by MTT assay. It is filed as functional, cell-based. In outline: (§1)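 Cells (1 × 10⁴/ml) in RPMI-1640 were cultured 24 h at 37 °C in 5% CO₂. Medium was then renewed with compound (final 0.1–200 µM) and cells grown a further 48 h. MTT was added for 4 h, residues dissolved in DMSO and absorbance read. I% = (C − T)/C. IC50 is given as mean ± SD, n = 6.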
(In general: Tetrazolium assays rely on reduction of a dye to a coloured formazan, in cell work by metabolically active cells.)

Test [2] concerns Bel-7402. Briefly: Cytotoxicity against human Bel7402 cells […] by MTT assay. Type of test: functional, cell-based. The essentials:
as §1

Test [3] has as its system K562. Briefly: Cytotoxicity against human K562 cells […] by MTT assay. It is filed as functional, cell-based. In outline: as §1
The test system of test [4] is CCRF S-180. Briefly: Antitumor activity against mouse S180 cells transplanted in ICR mouse assessed as inhibition of tumor weight at 8.9 umol/kg, ip. Type of test: functional. The conditions noted are these: CCRF S-180, ip. The essentials:
(§2)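 S180 ascites cells, serially passaged weekly in mice, were implanted subcutaneously (1 × 10⁷ viable cells in NS) in the right axilla of male ICR mice aged 10–12 weeks. After 24 h, mice were randomized (10/group) and dosed ip daily with 8.9 µmol/kg in 0.2 ml NS for 7 days. Tumours were weighed 24 h after the last dose. Inhibition = [1 − Tw/Cw] × 100.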

The test system of test [5] is CCRF S-180. Kind of test: Antitumor activity against mouse S180 cells transplanted in ICR mouse assessed as inhibition of tumor weight at 89 umol/kg, ip. Type of test: functional. The conditions noted are these: CCRF S-180, ip.
Test [6] concerns CCRF S-180. Kind of test: Antitumor activity against mouse S180 cells transplanted in ICR mouse assessed as inhibition of tumor weight at 0.89 umol/kg, ip. The conditions noted are these: CCRF S-180, ip. Type of test: functional.
Test [7] has as its system HeLa. Briefly: Cytotoxicity against human HeLa cells […] by MTT assay. Type of test: functional, cell-based. In outline: as §1
In test [8] the test system is B16. Kind of test: Cytotoxicity against mouse B16 cells […] by MTT assay. It is filed as functional, cell-based.
For test [9], the system named is Calf thymus DNA. Kind of test: Binding affinity to calf thymus DNA assessed as induction of hypochromatic effect by spectrophotometry. It is filed as nucleic-acid assay. The conditions noted are these: Bos taurus. The essentials:
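UV absorption spectra (220–400 nm) were recorded in PBS for CT DNA (final 240 µM), alone and with test compound at final concentrations of 27, 54, 81 and 108 µM. Hypochromicity and wavelength shift were assessed.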

Test [10] deals with Calf thymus DNA. Kind of test: Binding affinity to calf thymus DNA assessed as decrease in fluorescence intensity at 8 to 72 uM by fluorescence spectroscopy. The conditions noted are these: Bos taurus. It is filed as nucleic-acid assay.
For test [11], the system named is Calf thymus DNA. Kind of test: Binding affinity to calf thymus DNA assessed as increase in viscosity. Type of test: nucleic-acid assay. Particulars: Bos taurus. In outline: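 An Ostwald viscometer was held at 28 °C in phosphate buffer, with compound/DNA ratios of 0–0.36. Flow times were taken after 5 min of thermal equilibration. η = (t − t₀)/t₀, and data were plotted as (η/η₀)^1/3 versus binding ratio.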

Test [12] relates to Calf thymus DNA. Briefly: Binding affinity to calf thymus DNA assessed as change in melting temperature. It is filed as nucleic-acid assay. The conditions noted are these: Bos taurus. The essentials: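 Thermal denaturation used CT DNA (100 µM) with test compound (18 µM) in PBS, pH 7.4, at a compound/DNA ratio of 0.18. Temperature was raised at 1 °C/min while absorbance at 260 nm was monitored.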

The subject of test [13] is CCRF S-180. Kind of test: Antitumor activity against mouse S180 cells transplanted in ICR mouse assessed as inhibition of tumor weight. Type of test: functional, cell-based. In outline:
as §2

Take `Nc1ccn([C@@H]2O[C@H](CO)[C@@H](O)[C@@H]2O)c(=O)n1` [CYTARABINE]: the values for the pIC50 in test [1], in test [2] and in [3] were 6.70, 4.47 and 4.47, respectively. Moreover, in test [4], the inhibition in vivo at 8.9 µmol/kg is 24.3%. The inhibition in vivo at 89 µmol/kg in [5] worked out at 54.8%. Moreover, the inhibition in vivo at 0.89 µmol/kg in [6] stood at 6.8%.

On to `O=C(OCc1ccccc1)c1cc2c([nH]c3ccccc32)c(CCN2CCC[C@H]2C(=O)OCc2ccccc2)n1`, for which the pIC50 is 4.77 in test [1]; 4.59 in test [7]; 4.28 in test [2]; 4.70 in test [3]; 4.14 in test [8]. For the same molecule, the inhibition in vivo at 8.9 µmol/kg in [4] was 7.1%.

Regarding `CC[C@H](C)[C@H](NCCc1nc(C(=O)OCc2ccccc2)cc2c1[nH]c1ccccc12)C(=O)OCc1ccccc1`, the pIC50 in [1] is < 4.00; in [7], < 4.00; in test [2] it was < 4.00; in test [3], < 4.00; in test [8] it was 4.72. The inhibition in vivo at 8.9 µmol/kg in test [4] turned out to be 33.9%.

`O=C(NCCCC[C@H](NCCc1nc(C(=O)OCc2ccccc2)cc2c1[nH]c1ccccc12)C(=O)OCc1ccccc1)OCc1ccccc1`: the negative-log IC50 (pIC50) is 4.44 in test [1]; 4.47 in [7]; 4.83 in test [2]; 4.81 in test [3]; 4.31 in [8]. Besides, in test [4], the inhibition in vivo at 8.9 µmol/kg turned out to be 28.9%.

Consider `O=C(CNCCc1nc(C(=O)OCc2ccccc2)cc2c1[nH]c1ccccc12)OCc1ccccc1`, for which the negative-log IC50 (pIC50) in test [1] is 4.30; in [7], 4.57; in [2], 4.27; in test [3], 4.33; in [8], 4.12. Also, in test [4], the inhibition in vivo at 8.9 µmol/kg was 3.5%.

Turning to `C[C@H](NCCc1nc(C(=O)OCc2ccccc2)cc2c1[nH]c1ccccc12)C(=O)OCc1ccccc1`, the pIC50 in [1] was < 4.00; in test [7], 4.12; in test [2] it was 4.00; in test [3] it was 4.32; in [8] it was 4.69. Moreover, in test [4], the inhibition in vivo at 8.9 µmol/kg amounted to 22%.

Regarding `C[C@@H](O)[C@H](NCCc1nc(C(=O)OCc2ccccc2)cc2c1[nH]c1ccccc12)C(=O)OCc1ccccc1`, the pIC50 in [1] is 4.59; in test [7] it was 4.82; in test [2], < 4.00; in test [3], 4.42; in test [8] it was 4.42. The inhibition in vivo at 8.9 µmol/kg in test [4] came to 34.8%.

On to `NC(=O)CC[C@H](NCCc1nc(C(=O)OCc2ccccc2)cc2c1[nH]c1ccccc12)C(=O)OCc1ccccc1`, for which the negative-log IC50 (pIC50) in test [1] was 4.44; in test [7], 4.15; in test [2] it was 4.09; in test [3], < 4.00; in test [8], 4.37. The inhibition in vivo at 8.9 µmol/kg in test [4] was -5.3%.

As to `O=C(OCc1ccccc1)c1cc2c([nH]c3ccccc32)c(CCN[C@@H](CO)C(=O)OCc2ccccc2)n1`, the pIC50 in test [1] is 4.70; in test [7], 4.69; in [2], 4.26; in test [3], 4.71; in test [8], 4.22. The inhibition in vivo at 8.9 µmol/kg in [4] was 36.7%.

For `O=C(OCc1ccccc1)c1cc2c([nH]c3ccccc32)c(CCN[C@@H](Cc2ccc(O)cc2)C(=O)OCc2ccccc2)n1`, the pIC50 in [1] was < 4.00; in [7] it was 4.78; in test [2] it was 4.63; in [3] it was 4.72; in test [8] it was 4.61. Further, the inhibition in vivo at 8.9 µmol/kg in test [4] was determined as 31.7%.

Take `CC(C)C[C@H](NCCc1nc(C(=O)OCc2ccccc2)cc2c1[nH]c1ccccc12)C(=O)OCc1ccccc1`: the pIC50 in test [1] is 4.60; in test [7] it was 4.65; in test [2], 4.36; in test [3], 4.67; in test [8], 4.30. The inhibition in vivo at 8.9 µmol/kg in test [4] worked out at 50.9%. For the same molecule, the figures for the Activity in test [9] and in test [11] were 53% and “Dose-dependent effect”, respectively. The result in [10] was Active. In addition, the Tm in test [12] turned out to be 13.8 °C.

For `O=C(OCc1ccccc1)c1cc2c([nH]c3ccccc32)c(CCN[C@@H](Cc2ccccc2)C(=O)OCc2ccccc2)n1`, the pIC50 in test [1] was < 4.00; in test [7] it was < 4.00; in test [2], < 4.00; in test [3], < 4.00; in test [8], 4.55. Also, in test [4], the inhibition in vivo at 8.9 µmol/kg was 6.6%.

Consider `O=C(C[C@H](NCCc1nc(C(=O)OCc2ccccc2)cc2c1[nH]c1ccccc12)C(=O)OCc1ccccc1)OCc1ccccc1`, for which the pIC50 in test [1] is < 4.00; in [7], < 4.00; in test [2], 4.22; in [3], < 4.00; in test [8], 4.95. Also, the inhibition in vivo at 8.9 µmol/kg in [4] is 56.1%. Moreover, in [5], the inhibition in vivo at 89 µmol/kg turned out to be 73.5%. The inhibition in vivo at 0.89 µmol/kg in test [6] was determined as 40.6%. Moreover, the Activity entry in test [13] was “Dose-dependent effect”.

For the molecule `O=C(OCc1ccccc1)c1cc2c([nH]c3ccccc32)c(CCN[C@@H](Cc2c[nH]c3ccccc23)C(=O)OCc2ccccc2)n1`, the pIC50 was 4.22 in [1]; 4.23 in test [7]; 4.41 in [2]; 4.83 in test [3]; 4.68 in test [8]. Besides, the inhibition in vivo at 8.9 µmol/kg in test [4] was 22.2%.

`CC(C)[C@H](NCCc1nc(C(=O)OCc2ccccc2)cc2c1[nH]c1ccccc12)C(=O)OCc1ccccc1`: the pIC50 in test [1] was 4.53; in test [7], 4.59; in test [2], 4.69; in test [3], 4.68; in test [8], 4.54. Also, the inhibition in vivo at 8.9 µmol/kg in test [4] was determined as 34%.

As for `NC(=O)C[C@H](NCCc1nc(C(=O)OCc2ccccc2)cc2c1[nH]c1ccccc12)C(=O)OCc1ccccc1`, the pIC50 is < 4.00 in [1]; 4.01 in test [7]; < 4.00 in test [2]; 4.20 in test [3]; 4.77 in test [8]. Besides, in test [4], the inhibition in vivo at 8.9 µmol/kg was 14%.

As for `O=C(OCc1ccccc1)c1cc2c([nH]c3ccccc32)c(CCN[C@@H](Cc2c[nH]cn2)C(=O)OCc2ccccc2)n1`, the pIC50 in test [1] was < 4.00; in [7], 4.20; in test [2], 4.43; in test [3] it was 4.84; in [8], 4.22. In test [4], the inhibition in vivo at 8.9 µmol/kg is 35.4%. For the same molecule, in [5], the inhibition in vivo at 89 µmol/kg is 60.7%. Further, in test [6], the inhibition in vivo at 0.89 µmol/kg was 6.3%. For the same molecule, the Activity result in test [13] is “Dose-dependent effect”.

As to `O=C(CC[C@H](NCCc1nc(C(=O)OCc2ccccc2)cc2c1[nH]c1ccccc12)C(=O)OCc1ccccc1)OCc1ccccc1`, the pIC50 in test [1] was 4.20; in [7], 4.26; in test [2], < 4.00; in test [3] it was 4.73; in test [8], 4.18. The inhibition in vivo at 8.9 µmol/kg in test [4] is 29.4%.

Turning to `CSCC[C@H](NCCc1nc(C(=O)OCc2ccccc2)cc2c1[nH]c1ccccc12)C(=O)OCc1ccccc1`, the pIC50 is 4.73 in test [1]; 4.54 in [7]; 4.59 in [2]; 4.87 in test [3]; 4.21 in [8]. Besides, the inhibition in vivo at 8.9 µmol/kg in test [4] worked out at 15.3%.

Source of the values: ChEMBL document CHEMBL1221334, “A class of novel carboline intercalators: Their synthesis, in vitro anti-proliferation, in vivo anti-tumor action, and 3D QSAR analysis” (Bioorg Med Chem, 2010).
